Calls of active or inactive are those of the source. The rule behind the calls is not given here.
Columns and labels:
[1] = system: Mus musculus; experiment: Behavioral toxicity in po dosed albino Icem-CET (SPF Caw) mouse assessed as reduction in locomotor activity by Irwin's test; format: organism-based; conditions: in vivo
[2] = system: Mus musculus; experiment: Behavioral toxicity in albino Icem-CET (SPF Caw) mouse assessed as positional passivity at 25 to 800 mg/kg, po by Irwin's test; format: organism-based; parameters: dose 25-800 mg/kg, route oral; conditions: in vivo
[3] = system: Mus musculus; experiment: Behavioral toxicity in albino Icem-CET (SPF Caw) mouse assessed as clonic type convulsion at 25 to 800 mg/kg, po by Irwin's test; format: organism-based; parameters: dose 25-800 mg/kg, route oral; conditions: in vivo
[4] = Behavioral toxicity in po dosed albino Icem-CET (SPF Caw) mouse measured up to 7 days by Irwin's test; format: organism-based; conditions: in vivo
[5] = system: Mus musculus; experiment: Behavioral toxicity in albino Icem-CET (SPF Caw) mouse assessed as tremors at 25 to 800 mg/kg, po by Irwin's test; format: organism-based; parameters: dose 25-800 mg/kg, route oral; conditions: in vivo
[6] = system: Mus musculus; experiment: Anticonvulsant activity in albino Icem-CET (SPF Caw) mouse assessed as inhibition of pentylenetetrazole-induced maximal extensor seizures at 100 mg/kg, po administered 30 mins prior challenge; format: functional, organism-based; parameters: dose 100 mg/kg
Summary of the method: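 Single-dose screen at 100 mg/kg by gavage in 0.5% Methocel in fasted male Icem-CET (SPF Caw) mice, 17-22 g. Dosing was 30 min before pentylenetetrazole 130 mg/kg ip, and prevention of maximal extensor seizures was scored.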

[7] = system: Mus musculus; experiment: Behavioral toxicity in po dosed albino Icem-CET (SPF Caw) mouse assessed as tremors by Irwin's test; format: organism-based; conditions: in vivo
[8] = system: Mus musculus; experiment: Behavioral toxicity in po dosed albino Icem-CET (SPF Caw) mouse assessed as positional passivity by Irwin's test; format: organism-based; conditions: in vivo
[9] = Toxicity in po dosed albino Icem-CET (SPF Caw) mouse assessed as mortality measured after 24 to 72 hrs; format: organism-based; conditions: in vivo
[10] = system: Mus musculus; experiment: Toxicity in po dosed albino Icem-CET (SPF Caw) mouse assessed as impairment of corneal reflexes by Irwin's test; format: organism-based, Cornea; conditions: in vivo
[11] = system: Mus musculus; experiment: Anticonvulsant activity in po dosed albino Icem-CET (SPF Caw) mouse assessed as inhibition of pentylenetetrazole-induced maximal extensor seizures compound administered 30 mins prior challenge; format: functional
Summary of the method: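 Pentylenetetrazole antagonism in male Icem-CET (SPF Caw) mice, 17-22 g, fasted 9 h. Compound in 0.5% Methocel was given by gavage (0.2 ml/10 g) at 4-5 doses, 20 mice per dose, 30 min before pentylenetetrazole 130 mg/kg ip. Prevention of maximal extensor seizures was scored. ED50 was calculated by probit analysis, with fiducial limits at p = 0.05.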

[12] = system: Mus musculus; experiment: Toxicity in po dosed albino Icem-CET (SPF Caw) mouse assessed as impairment of pinna by Irwin's test; format: organism-based; conditions: in vivo
[13] = system: Mus musculus; experiment: Behavioral toxicity in po dosed albino Icem-CET (SPF Caw) mouse assessed as excitement at 25 to 100 mg/kg, po measured up to 30 mins post dose by Irwin's test; format: organism-based; parameters: dose 25-100 mg/kg, route oral; conditions: in vivo, 0.5 h
[14] = system: Mus musculus; experiment: Behavioral toxicity in albino Icem-CET (SPF Caw) mouse assessed as positional passivity at 25 to 800 mg/kg, po measured up to 90 mins by Irwin's test; format: organism-based; parameters: dose 25-800 mg/kg, route oral; conditions: in vivo, 1.5 h
[15] = system: Mus musculus; experiment: Behavioral toxicity in albino Icem-CET (SPF Caw) mouse assessed as tremor at 200 to 800 mg/kg, po measured after 90 mins by Irwin's test; format: organism-based; parameters: dose 200-800 mg/kg, route oral; conditions: in vivo, 1.5 h
[16] = system: Mus musculus; experiment: Behavioral toxicity in albino Icem-CET (SPF Caw) mouse assessed as twitches at 200 to 800 mg/kg, po measured after 90 mins by Irwin's test; format: organism-based; parameters: dose 200-800 mg/kg, route oral; conditions: in vivo, 1.5 h
[17] = system: Mus musculus; experiment: Toxicity in albino Icem-CET (SPF Caw) mouse assessed as clonic type convulsion at 200 to 800 mg/kg, po measured after 90 mins by Irwin's test; format: organism-based; parameters: dose 200-800 mg/kg, route oral; conditions: in vivo, 1.5 h
[18] = system: Mus musculus; experiment: Toxicity in po dosed albino Icem-CET (SPF Caw) mouse assessed as clonic type convulsion by Irwin's test; format: organism-based; conditions: in vivo
Summary of the method: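 Irwin test in fasted (9 h) male Icem-CET (SPF Caw) mice, 17-22 g. Oral gavage of a 0.5% Methocel suspension at screening doses of 25-800 mg/kg. Clonic-type convulsions were scored as the minimum effective dose.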

[19] = system: Mus musculus; experiment: Behavioral toxicity in albino Icem-CET (SPF Caw) mouse assessed as reduction in locomotor activity at 25 to 800 mg/kg, po by Irwin's test; format: organism-based; parameters: dose 25-800 mg/kg, route oral; conditions: in vivo

| Compound | ED50 [1] | Activity [2] | LD50 at 168 h [4] | Activity [6] | ED50 [7] | ED50 [8] | Activity [10] | Activity [12] | MED [18] | further results |
| --- | --- | --- | --- | --- | --- | --- | --- | --- | --- | --- |
| C=CCNC(=O)/C(C)=C(/C)c1ccc(Br)cc1 | 400 mg/kg | Non-toxic | 600 mg/kg | inactive | – | – | – | – | – | Activity [3]: Non-toxic; Activity [5]: Non-toxic |
| C/C(C(=O)NC1CC1)=C(\C)c1ccc(Cl)cc1 | 170 mg/kg | Non-toxic | 450 mg/kg | – | 600 mg/kg | – | – | – | – | Activity [3]: Non-toxic |
| C#CCNC(=O)/C(C)=C(\C)c1ccc(Cl)cc1 | 60 mg/kg | – | – | – | 200 mg/kg | 400 mg/kg | – | – | – | LD50 [9]: 140 mg/kg |
| C#CCNC(=O)/C(C)=C(\C)c1ccc(F)cc1 | 100 mg/kg | – | 240 mg/kg | – | 100 mg/kg | 200 mg/kg | Toxic | Toxic | – | ED50 [11]: 22.8 mg/kg |
| C/C(C(=O)NC1CC1)=C(\C)c1ccc(C)cc1 | 280 mg/kg | – | > 800 mg/kg | inactive | – | 500 mg/kg | – | – | – | Activity [3]: Non-toxic; Activity [5]: Non-toxic |
| C/C(C(=O)NC1CC1)=C(/C)c1ccc(Br)cc1 | 100 mg/kg | – | – | – | 130 mg/kg | 600 mg/kg | – | – | – | LD50 [9]: 200 mg/kg; ED50 [11]: 8.2 mg/kg |
| CCC1(c2ccccc2)C(=O)N=C([O-])NC1=O.[Na+] (configuration not stated) [PHENOBARBITAL SODIUM] | 180 mg/kg | – | 290 mg/kg | – | 110 mg/kg | 180 mg/kg | – | – | – | Activity [13]: Toxic |
| C/C(C(=O)NC1CC1)=C(/C)c1ccc(F)cc1 | 110 mg/kg | – | 300 mg/kg | – | 70 mg/kg | 200 mg/kg | Toxic | Toxic | – | ED50 [11]: 25 mg/kg |
| O=C1NC(=O)C(c2ccccc2)(c2ccccc2)N1 [PHENYTOIN] | 150 mg/kg | – | – | – | 250 mg/kg | – | – | – | – | Activity [14]: Non-toxic; Activity [15]: Non-toxic; Activity [16]: Non-toxic; Activity [17]: Non-toxic |
| COc1ccc(/C(C)=C(/C)C(=O)NC2CC2)cc1 | 300 mg/kg | Non-toxic | 450 mg/kg | inactive | 300 mg/kg | – | – | – | 400 mg/kg | – |
| C=CCNC(=O)/C(C)=C(\C)c1ccc(F)cc1 | 70 mg/kg | – | 400 mg/kg | – | 130 mg/kg | 150 mg/kg | Toxic | Toxic | – | ED50 [11]: 40.2 mg/kg |
| C/C(C(=O)NC1CC1)=C(\C)c1ccc(F)cc1 | – | Non-toxic | 450 mg/kg | inactive | 600 mg/kg | – | Toxic | Toxic | 800 mg/kg | Activity [19]: Non-toxic |
| C/C(C(=O)NC1CC1)=C(\C)c1ccccc1 | 400 mg/kg | Non-toxic | 600 mg/kg | inactive | 300 mg/kg | – | – | – | 400 mg/kg | – |
| C=CCNC(=O)/C(C)=C(/C)c1ccc(C)cc1 | 280 mg/kg | Non-toxic | > 800 mg/kg | inactive | 400 mg/kg | – | – | – | 400 mg/kg | – |
| C/C(C(=O)NC1CC1)=C(\C)c1ccc(Br)cc1 | 300 mg/kg | – | 600 mg/kg | – | – | 450 mg/kg | – | – | – | Activity [3]: Non-toxic; Activity [5]: Non-toxic |
| C=CCNC(=O)/C(C)=C(/C)c1ccc(F)cc1 | 270 mg/kg | – | 400 mg/kg | inactive | 250 mg/kg | 300 mg/kg | Toxic | Toxic | 800 mg/kg | – |
